Results as given in ChEMBL document CHEMBL2021862, “5-imino-1,2,4-thiadiazoles: first small molecules as substrate competitive inhibitors of glycogen synthase kinase 3” (J Med Chem, 2012).
Activity calls are given as the source filed them. The rule behind the calls is not given here.

What was measured:
[1] = biological target: T1, Glycogen synthase kinase-3 beta (Homo sapiens, UniProt P49841); experiment: Inhibition of human recombinant GSK3beta after 30 mins by luminescence assay in presence of ATP
Target sequence in this assay (P49841 whole entry): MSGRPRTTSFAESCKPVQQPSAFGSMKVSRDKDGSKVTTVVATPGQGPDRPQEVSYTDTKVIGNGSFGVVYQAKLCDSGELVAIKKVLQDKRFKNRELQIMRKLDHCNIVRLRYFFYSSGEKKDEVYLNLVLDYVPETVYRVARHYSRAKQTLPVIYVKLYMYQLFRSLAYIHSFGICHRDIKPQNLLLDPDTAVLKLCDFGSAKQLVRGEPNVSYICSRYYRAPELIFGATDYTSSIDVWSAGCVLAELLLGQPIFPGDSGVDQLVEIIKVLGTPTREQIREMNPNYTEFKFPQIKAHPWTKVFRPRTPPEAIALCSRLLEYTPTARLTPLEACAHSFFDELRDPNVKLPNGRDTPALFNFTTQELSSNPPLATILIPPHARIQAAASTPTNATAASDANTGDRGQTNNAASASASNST

[2] = biological target: T1, Glycogen synthase kinase-3 beta; experiment: Inhibition of human recombinant GSK3beta at 10 uM after 30 mins by luminescence assay in presence of ATP
In short: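 Human recombinant GSK-3β (20 ng) with prephosphorylated polypeptide substrate 25 μM and ATP 1 μM in 50 mM HEPES pH 7.5, 1 mM EDTA, 1 mM EGTA, 15 mM Mg acetate. Final DMSO ≤1%. Incubated 30 min at 30 °C, stopped with Kinase-Glo reagent, and luminescence read after 10 min. Inhibition is relative to the no-inhibitor maximum. IC50 is the concentration giving 50% activity loss.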
Target sequence in this assay (P49841 whole entry, looked up): as the sequence (P49841 whole entry) above

NSC = experiment: Neurogenic activity in rat hippocampal NSC assessed as increase in beta-tubulin after 24 hrs by DAPI staining-based immunocytometric analysis; type: functional, cell-based; details: Hippocampus
In short: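 Neurospheres from adult rat hippocampus were expanded in DMEM/F12 with EGF and FGF (10 ng/mL each) and B27, and treated with compound. Spheres were plated on poly-L-lysine without growth factors. Cells were fixed in 4% paraformaldehyde, permeabilized with 0.1% Triton X-100, stained with anti-β-tubulin (Tuj1) and an Alexa secondary, counterstained with DAPI, and imaged by confocal microscopy.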

[3] = biological target: T1, Glycogen synthase kinase-3 beta; experiment: Non-competitive inhibition of human recombinant GSK3beta at 10 uM after 30 mins by Michaelis-Menten equation in presence of 1 to 50 uM ATP; details: 0.4 to 2 uM, in the assay text read “at 0.4 to 2 uM” for “at 10 uM”
In short: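 Double-reciprocal kinetics on GSK-3β using the ADP-Glo kinase assay. ATP was varied from 1 to 50 μM and inhibitor from 0.4 to 2 μM, with GS-2 fixed at 12.5 μM. Each point is the mean of two experiments, each run in duplicate.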
Target sequence in this assay (P49841 whole entry, looked up): as the sequence (P49841 whole entry) above

[4] = biological target: T1, Glycogen synthase kinase-3 beta; experiment: Competitive inhibition of human recombinant GSK3beta at 0.5 to 2.5 uM after 30 mins by Michaelis-Menten equation in presence of 1 uM ATP
Target sequence in this assay (P49841 whole entry, looked up): as the sequence (P49841 whole entry) above

Astrocyte = experiment: Neuroprotective activity in rat astrocytes assessed as decrease in LPS-induced nitrite production at 28 to 52 ug/ml after 24 hrs administered 1 hr before LPS challenge by Griess method; type: functional, cell-based
In short: (§1)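 Astrocytes and microglia were from neonatal (P2) rat cortex, separated by shaking; microglia received 10 ng/mL GM-CSF. Purity >98% (OX42/GFAP). Cells were pretreated 1 h with compound, then given LPS for 24 h. Supernatant was mixed 1:1 with Griess reagent, left 15 min at room temperature, and absorbance read at 492/540 nm.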

Cortical neurone = experiment: Neuroprotective activity in rat cortical neurons assessed as decrease in LPS-induced nitrite production at 28 to 52 ug/ml after 24 hrs administered 1 hr before LPS challenge by Griess method; type: functional
In short: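 Cortical neurons from E18 rats were grown in Neurobasal/B-27 at 37 °C, 5% CO2 for 1 week. They were pretreated 1 h with compound, then exposed to supernatant from LPS-stimulated microglia. After 24 h, nitrite in the medium was measured by Griess reaction (equal volume reagent, 15 min room temperature, absorbance 492/540 nm).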

Microglia = experiment: Neuroprotective activity in rat microglia cells assessed as decrease in LPS-induced nitrite production at 28 to 52 ug/ml after 24 hrs administered 1 hr before LPS challenge by Griess method; type: functional, cell-based; in short: as §1
[5] = Effective permeability across porcine polar brain lipid after 4 hrs by PAMPA; details: pig; for Peff: pampa, 4 h; for Papp at 4 h: PAMPA

Row | SMILES | IC50 [1] [nM] | inhibition [2] | also measured
1 | O=[N+]([O-])c1ccc(-n2s/c(=N/Cc3cccnc3)nc2-c2ccccc2)cc1 | 1000 | > 60% | –
2 | OCCNC(=S)N/C(=N/c1ccccc1)c1ccccc1 | – | inactive | –
3 | OCC/N=c1\nc(-c2ccccc2)n(-c2ccccc2)s1 | – | > 60% | Activity (NSC): Active; inhibition [3]: Active; inhibition [4]: Active; Activity (Astrocyte): Active; Activity (Cortical neurone): Active; Activity (Microglia): Active
4 | S=C(N/C(=N/c1ccccc1)c1ccccc1)NC1CCCCC1 | – | inactive | –
5 | Br.c1ccc(-c2n/c(=N\C3CCCCC3)sn2-c2ccccc2)cc1 | 2100 | > 60% | Peff [5]: ND(Insoluble)
6 | Br.CCOC(=O)C/N=c1\nc(-c2ccc(OC)cc2)n(-c2ccccc2)s1 | 500 | > 60% | Papp at 4 h [5]: 4 ×10⁻⁶ cm/s
7 | CCOC(=O)CNC(=S)N/C(=N/c1ccccc1)c1ccc(OC)cc1 | – | inactive | –
8 | CCCCC/N=c1\nc(-c2ccc(OC)cc2)n(-c2ccccc2)s1 [listing 1 of 2 here] | – | > 60% | –
9 | Br.COc1ccc(-c2n/c(=N\c3ccccc3)sn2-c2ccccc2)cc1 | 1100 | > 60% | Peff [5]: ND(Insoluble)
10 | S=C(NCc1cccnc1)N/C(=N/c1ccccc1)c1ccccc1 | – | inactive | –
11 | S=C(NCCN1CCOCC1)N/C(=N/c1ccccc1)c1ccccc1 | – | inactive | –
12 | OCC/N=c1\nc(-c2ccccc2)n(-c2cccc3ccccc23)s1 | 300 | > 60% | –
13 | CCOC(=O)CNC(=S)N/C(=N/c1ccc([N+](=O)[O-])cc1)c1ccccc1 | – | inactive | –
14 | Br.c1ccc(-c2n/c(=N\CCN3CCOCC3)sn2-c2ccccc2)cc1 | 900 | > 60% | Papp at 4 h [5]: 7.2 ×10⁻⁶ cm/s; inhibition [3]: Active; inhibition [4]: Active
15 | Br.c1ccc(-c2n/c(=N\Cc3cccnc3)sn2-c2ccccc2)cc1 | 1300 | > 60% | Activity (NSC): Active; Papp at 4 h [5]: 10.7 ×10⁻⁶ cm/s; inhibition [3]: Active; inhibition [4]: Active; Activity (Astrocyte): Active; Activity (Cortical neurone): Active; Activity (Microglia): Active
16 | O=[N+]([O-])c1ccc(/N=C(/NC(=S)NCc2cccnc2)c2ccccc2)cc1 | – | inactive | –
17 | Br.N=c1nc(-c2ccccc2)n(-c2ccccc2)s1 | 600 | > 60% | Papp at 4 h [5]: 9.1 ×10⁻⁶ cm/s
18 | Br.FC(F)(F)c1ccc(-c2n/c(=N\Cc3cccnc3)sn2-c2ccccc2)cc1 | 1600 | > 60% | Peff [5]: ND(Insoluble)
19 | c1ccc(-n2s/c(=N/Cc3cccnc3)nc2-c2cccc3ccccc23)cc1 [listing 1 of 3 here] | – | > 60% | –
20 | COc1ccc(/C(=N\c2ccccc2)NC(=S)Nc2ccccc2)cc1 | – | inactive | –
21 | S=C(NCc1cccnc1)N/C(=N/c1ccccc1)c1cccc2ccccc12 | – | inactive | –
22 | CCCCCNC(=S)N/C(=N/c1ccccc1)c1ccccc1 | – | inactive | –

Row | SMILES | IC50 [1] [nM] | inhibition [2] | also measured
23 | OCCNC(=S)N/C(=N/c1cccc2ccccc12)c1ccccc1 | – | inactive | –
24 | Br.Cc1n/c(=N\Cc2cccnc2)sn1-c1ccccc1 | 600 | > 60% | Papp at 4 h [5]: 5.3 ×10⁻⁶ cm/s
25 | c1ccc(/N=c2\nc(-c3ccccc3)n(-c3ccccc3)s2)cc1 | – | > 60% | Peff [5]: ND(Insoluble)
26 | Br.OCC/N=c1\nc(-c2ccccc2)n(-c2ccccc2)s1 | 2000 | – | Papp at 4 h [5]: 15.8 ×10⁻⁶ cm/s
27 | c1ccc(/N=C(/N=c2/nc3ccccn3s2)c2ccccc2)cc1 | – | 14% | –
28 | Br.CCOC(=O)C/N=c1\nc(-c2ccccc2)n(-c2ccccc2)s1 | 7000 | – | Papp at 4 h [5]: 6.2 ×10⁻⁶ cm/s
29 | COc1ccc(/C(=N\c2ccccc2)NC(=S)NCCO)cc1 | – | inactive | –
30 | CCOC(=O)CNC(=S)N/C(=N/c1ccc(OC)cc1)c1ccccc1 | – | inactive | –
31 | CCCCC/N=c1\nc(-c2ccccc2)n(-c2ccccc2)s1 | 1400 | > 60% | –
32 | CCCCCc1n/c(=N\Cc2cccnc2)sn1-c1ccccc1 | 800 | > 60% | –
33 | CCCCC/C(=N\c1ccccc1)NC(=S)NCc1cccnc1 | – | inactive | –
34 | CCOC(=O)C/N=c1\nc(-c2ccccc2)n(-c2ccccc2)s1 [listing 1 of 2 here] | – | > 60% | Activity (NSC): Active; Activity (Astrocyte): Active; Activity (Cortical neurone): Active; Activity (Microglia): Active
35 | CN1C(C(=O)Nc2ccccn2)=C(O)c2ccccc2S1(=O)=O [PIROXICAM] | – | – | Papp at 4 h [5]: 1.7 ×10⁻⁶ cm/s
36 | Br.COc1ccc(-c2n/c(=N\CCO)sn2-c2ccccc2)cc1 | 1200 | > 60% | Papp at 4 h [5]: 13.7 ×10⁻⁶ cm/s
37 | COc1ccc(/N=C(/NC(=S)NCCO)c2ccccc2)cc1 | – | inactive | –
38 | FC(F)(F)c1ccc(/C(=N\c2ccccc2)NC(=S)NCc2cccnc2)cc1 | – | inactive | –
39 | Br.CCOC(=O)C/N=c1\nc(-c2ccccc2)n(-c2ccc(OC)cc2)s1 | 2000 | > 60% | Papp at 4 h [5]: 4.4 ×10⁻⁶ cm/s
40 | c1ccc(-n2s/c(=N/Cc3cccnc3)nc2-c2cccc3ccccc23)cc1 [listing 2 of 3 here] | 2100 | – | –
41 | Br.COc1ccc(-n2s/c(=N/Cc3cccnc3)nc2-c2ccccc2)cc1 | 4100 | > 60% | Papp at 4 h [5]: 6.3 ×10⁻⁶ cm/s
42 | CCOC(=O)C/N=c1\nc(-c2ccccc2)n(-c2ccccc2)s1 [listing 2 of 2 here] | 1800 | – | –
43 | CCCCCNC(=S)N/C(=N/c1ccccc1)c1ccc(OC)cc1 | – | inactive | –
44 | S=C(N/C(=N/c1ccccc1)c1ccccc1)Nc1ccccn1 | – | inactive | –

Row | SMILES | IC50 [1] [nM] | inhibition [2] | also measured
45 | Br.COc1ccc(-n2s/c(=N/CCO)nc2-c2ccccc2)cc1 | 4600 | > 60% | Activity (NSC): Active; Papp at 4 h [5]: 13.4 ×10⁻⁶ cm/s; Activity (Astrocyte): Active; Activity (Cortical neurone): Active; Activity (Microglia): Active
46 | NC(=S)N/C(=N/c1ccccc1)c1ccccc1 | – | inactive | –
47 | CCCCC/N=c1\nc(-c2ccc(OC)cc2)n(-c2ccccc2)s1.Cl | 1100 | – | Papp at 4 h [5]: 8.5 ×10⁻⁶ cm/s
48 | Cn1c(=O)c2c(ncn2C)n(C)c1=O [CAFFEINE] | – | – | Papp at 4 h [5]: 1.6 ×10⁻⁶ cm/s
49 | Br.c1ccc(/N=c2/nc(-c3ccccc3)n(-c3ccccc3)s2)cc1 | – | > 60% | Peff [5]: ND(Insoluble)
50 | CCOC(=O)CNC(=S)N/C(=N/c1ccccc1)c1ccccc1 | – | inactive | –
51 | Br.COc1ccc(-c2n/c(=N\Cc3cccnc3)sn2-c2ccccc2)cc1 | 1200 | > 60% | Papp at 4 h [5]: 4.8 ×10⁻⁶ cm/s
52 | c1ccc(Cn2s/c(=N/Cc3cccnc3)nc2-c2ccccc2)cc1 | 1100 | > 60% | –
53 | C/C(=N\c1ccccc1)NC(=S)NCc1cccnc1 | – | inactive | –
54 | S=C(NCc1cccnc1)N/C(=N/c1cccc2ccccc12)c1ccccc1 | – | inactive | –
55 | Br.OCC/N=c1\nc(-c2cccc3ccccc23)n(-c2ccccc2)s1 | 300 | > 60% | Papp at 4 h [5]: 10.2 ×10⁻⁶ cm/s
56 | COc1ccc(/N=C(/NC(=S)NCc2cccnc2)c2ccccc2)cc1 | – | inactive | –
57 | OCCNC(=S)N/C(=N/c1ccccc1)c1cccc2ccccc12 | – | inactive | –
58 | CNCCCN1c2ccccc2CCc2ccccc21 [DESIPRAMINE] | – | – | Papp at 4 h [5]: 14.9 ×10⁻⁶ cm/s
59 | Cl.OCC/N=c1\nc(-c2ccccc2)n(-c2ccccc2)s1 | 600 | – | Papp at 4 h [5]: 13.6 ×10⁻⁶ cm/s
60 | S=C(NCc1cccnc1)N/C(=N/Cc1ccccc1)c1ccccc1 | – | inactive | –
61 | COc1ccc(/C(=N\c2ccccc2)NC(=S)NCc2cccnc2)cc1 | – | inactive | –
62 | c1ccc(-n2s/c(=N/Cc3cccnc3)nc2-c2cccc3ccccc23)cc1 [listing 3 of 3 here] | 900 | – | –
63 | CCCCC/N=c1\nc(-c2ccc(OC)cc2)n(-c2ccccc2)s1 [listing 2 of 2 here] | 300 | – | –
64 | S=C(N/C(=N/c1ccccc1)c1ccccc1)Nc1ccccc1 | – | inactive | –
65 | CCOC(=O)C/N=c1\nc(-c2ccccc2)n(-c2ccc([N+](=O)[O-])cc2)s1 | 1000 | > 60% | –
66 | c1ccc(-c2n/c(=N\Cc3cccnc3)sn2-c2cccc3ccccc23)cc1 | 2000 | > 60% | –
